Measurements reported in ChEMBL document CHEMBL4680236, “Design, synthesis and structure-activity relationships of novel 15-membered macrolides: Quinolone/quinoline-containing sidechains tethered to the C-6 position of azithromycin acylides” (Eur J Med Chem, 2020).
Values after ≈ are worked out from the molar mass of the structure shown.

Legend:
Assay type in all cases: functional
[1] = tested on: Streptococcus pneumoniae; assay: Antibacterial activity against Erythromycin-susceptible Streptococcus pneumoniae ATCC 49619 assessed as reduction in microbial growth
[2] = tested on: Streptococcus pneumoniae; assay: Bactericidal activity against Erythromycin-susceptible Streptococcus pneumoniae ATCC 49619
Outline: (§1)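 Bacteria were exposed to 1- to 8-fold MIC of the sample, then transferred to fresh medium without antibacterial. After further incubation, colonies were counted. MBC was taken as the lowest concentration giving a >3 log10 reduction in colony number.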

[3] = tested on: Streptococcus pneumoniae; assay: Ratio of MBC to MIC against Erythromycin-susceptible Streptococcus pneumoniae ATCC 49619
[4] = tested on: Streptococcus pneumoniae; assay: Antibacterial activity against penicillin-susceptible Streptococcus pneumoniae PU09 harboring mef gene assessed as reduction in microbial growth
[5] = tested on: Streptococcus pneumoniae; assay: Bactericidal activity against penicillin-susceptible Streptococcus pneumoniae PU09 harboring mef gene
Outline: (§2)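 Bacteria were exposed to 1- to 8-fold their MIC of test sample, then transferred to fresh culture medium without antibacterial compound and incubated for the required time. Colonies were then counted. MBC is the lowest concentration giving a reduction in colony number of >3 Log₁₀.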

[6] = tested on: Streptococcus pneumoniae; assay: Ratio of MBC to MIC against penicillin-susceptible Streptococcus pneumoniae PU09
[7] = tested on: Streptococcus pneumoniae; assay: Antibacterial activity against MLSB-resistant Streptococcus pneumoniae 07P390 harboring ermB gene assessed as reduction in microbial growth
[8] = tested on: Streptococcus pneumoniae; assay: Bactericidal activity against MLSB-resistant Streptococcus pneumoniae 07P390 harboring ermB gene assessed as reduction in microbial growth; outline: as §2
[9] = tested on: Streptococcus pneumoniae; assay: Ratio of MBC to MIC against MLSB-resistant Streptococcus pneumoniae 07P390 harboring ermB
[10] = tested on: Staphylococcus aureus; assay: Antibacterial activity against MLSB/methicillin/ciprofloxacin-resistant Staphylococcus aureus PU32 harboring ermA gene assessed as reduction in microbial growth
[11] = tested on: Staphylococcus aureus; assay: Bactericidal activity against MLSB/methicillin/ciprofloxacin-resistant Staphylococcus aureus PU32 harboring ermA gene; outline: as §2
[12] = tested on: Staphylococcus aureus; assay: Ratio of MBC to MIC against MLSB/methicillin/ciprofloxacin-resistant Staphylococcus aureus PU32 harboring ermA gene
[13] = tested on: Staphylococcus aureus; assay: Antibacterial activity against MLSB/methicillin-resistant Staphylococcus aureus 15B196 assessed as reduction in microbial growth
[14] = tested on: Staphylococcus aureus; assay: Bactericidal activity against MLSB/methicillin-resistant Staphylococcus aureus 15B196; outline: as §2
[15] = tested on: Haemophilus influenzae; assay: Antibacterial activity against azithromycin-susceptible Haemophilus influenzae ATCC 49247 assessed as reduction in microbial growth
[16] = tested on: Haemophilus influenzae; assay: Bactericidal activity against azithromycin-susceptible Haemophilus influenzae ATCC 49247; outline: as §1
[17] = tested on: Haemophilus influenzae; assay: Ratio of MBC to MIC against azithromycin-susceptible Haemophilus influenzae ATCC 49247
[18] = tested on: Streptococcus pyogenes; assay: Antibacterial activity against MLSB-resistant Streptococcus pyogenes 12-206 harboring ermA gene assessed as reduction in microbial growth
[19] = tested on: Streptococcus pyogenes; assay: Bactericidal activity against MLSB-resistant Streptococcus pyogenes 12-206 harboring ermA gene; outline: as §2
[20] = tested on: Streptococcus pyogenes; assay: Ratio of MBC to MIC against MLSB-resistant Streptococcus pyogenes 12-206 harboring ermA gene

Row | Compound | MIC [1] | MBC [2] | Ratio [3] | MIC [4] | MBC [5] | Ratio [6] | MIC [7] | MBC [8] | Ratio [9] | MIC [10] | MBC [11] | Ratio [12] | MIC [13] | MBC [14] | MIC [15] | MBC [16] | Ratio [17] | MIC [18] | MBC [19] | Ratio [20]
1 | CC[C@H]1OC(=O)[C@H](C)[C@@H](OC(=O)Cc2ccccn2)[C@H](C)[C@@H](O[C@@H]2O[C@H](C)C[C@H](N(C)C)[C@H]2O)[C@](C)(OC(=O)CCNCC#Cc2cnc3ccccc3c2)C[C@@H](C)CN(C)[C@H](C)[C@@H](O)[C@]1(C)O | 0.125 µg/mL | 0.125 µg/mL (≈ 0.132 µM) | 1 | 2 µg/mL | 2 µg/mL (≈ 2.11 µM) | 1 | 1 µg/mL | > 8 µg/mL | >8 | 2 µg/mL | 8 µg/mL (≈ 8.45 µM) | 4 | 128 µg/mL | > 256 µg/mL | 4 µg/mL | 4 µg/mL (≈ 4.23 µM) | 1 |  |  | 
2 | CC[C@H]1OC(=O)[C@H](C)[C@@H](OC(=O)Cc2ccccn2)[C@H](C)[C@@H](O[C@@H]2O[C@H](C)C[C@H](N(C)C)[C@H]2O)[C@](C)(OC(=O)CCNCCNc2cc3c(=O)c(C(=O)O)cn(C4CC4)c3cc2Cl)C[C@@H](C)CN(C)[C@H](C)[C@@H](O)[C@]1(C)O | 0.25 µg/mL | 0.25 µg/mL (≈ 0.23 µM) | 1 | 4 µg/mL | 4 µg/mL (≈ 3.68 µM) | 1 | 1 µg/mL | > 8 µg/mL | >8 | 8 µg/mL | > 64 µg/mL | >8 | > 256 µg/mL |  | 16 µg/mL | 32 µg/mL (≈ 29.5 µM) | 2 |  |  | 
3 | CC[C@H]1OC(=O)[C@H](C)[C@@H](OC(=O)Cc2ccccn2)[C@H](C)[C@@H](O[C@@H]2O[C@H](C)C[C@H](N(C)C)[C@H]2O)[C@](C)(OC(=O)CCNCCC#Cc2ccc3c(c2)c(=O)c(C(N)=O)cn3CC)C[C@@H](C)CN(C)[C@H](C)[C@@H](O)[C@]1(C)O | 0.12 µg/mL | 0.5 µg/mL (≈ 0.477 µM) | 4 | 2 µg/mL | 2 µg/mL (≈ 1.91 µM) | 1 | 256 µg/mL | > 256 µg/mL |  | 32 µg/mL | > 256 µg/mL | >8 | > 256 µg/mL | > 256 µg/mL | 16 µg/mL | 16 µg/mL (≈ 15.3 µM) | 1 | 8 µg/mL | > 64 µg/mL | >8
4 | CC[C@H]1OC(=O)[C@H](C)[C@@H](OC(=O)Cc2ccccn2)[C@H](C)[C@@H](O[C@@H]2O[C@H](C)C[C@H](N(C)C)[C@H]2O)[C@](C)(OC(=O)CCNCCCc2cnc3ccccc3c2)C[C@@H](C)CN(C)[C@H](C)[C@@H](O)[C@]1(C)O | 0.062 µg/mL | 0.062 µg/mL (≈ 0.0652 µM) | 1 | 2 µg/mL | 4 µg/mL (≈ 4.21 µM) | 2 | 2 µg/mL | 16 µg/mL | 8 | 4 µg/mL | 32 µg/mL (≈ 33.7 µM) | 8 | > 256 µg/mL |  | 16 µg/mL | 16 µg/mL (≈ 16.8 µM) | 1 |  |  | 
5 | CC[C@H]1OC(=O)[C@H](C)[C@@H](OC(=O)Cc2cccnc2)[C@H](C)[C@@H](O[C@@H]2O[C@H](C)C[C@H](N(C)C)[C@H]2O)[C@](C)(OC(=O)CCNCCC#Cc2ccc3c(c2)c(=O)c(C(N)=O)cn3C2CC2)C[C@@H](C)CN(C)[C@H](C)[C@H]2OC(=O)O[C@@]21C | 1 µg/mL | 2 µg/mL (≈ 1.84 µM) | 2 | 4 µg/mL | 8 µg/mL (≈ 7.37 µM) | 2 | 64 µg/mL | 128 µg/mL |  | 64 µg/mL | > 256 µg/mL | >4 | > 256 µg/mL | > 256 µg/mL | 64 µg/mL | 64 µg/mL (≈ 59 µM) | 1 | 32 µg/mL | 64 µg/mL (≈ 59 µM) | 2
6 | CC[C@H]1OC(=O)[C@H](C)[C@@H](OC(=O)Cc2ccccn2)[C@H](C)[C@@H](O[C@@H]2O[C@H](C)C[C@H](N(C)C)[C@H]2O)[C@](C)(OC(=O)CCNCCC#Cc2cncc(C(N)=O)c2)C[C@@H](C)CN(C)[C@H](C)[C@@H](O)[C@]1(C)O | 0.25 µg/mL | 0.25 µg/mL (≈ 0.262 µM) | 1 | 2 µg/mL | 4 µg/mL (≈ 4.2 µM) | 2 | 128 µg/mL | > 256 µg/mL |  | 16 µg/mL | > 128 µg/mL | >8 | > 256 µg/mL | > 256 µg/mL | 64 µg/mL | 128 µg/mL (≈ 134 µM) | 2 | 4 µg/mL | > 32 µg/mL | >8
7 | CC[C@H]1OC(=O)[C@H](C)[C@@H](OC(=O)Cc2ccccn2)[C@H](C)[C@@H](O[C@@H]2O[C@H](C)C[C@H](N(C)C)[C@H]2O)[C@](C)(OC(=O)CCNC/C=C/c2cnc3ccccc3c2)C[C@@H](C)CN(C)[C@H](C)[C@@H](O)[C@]1(C)O | 0.125 µg/mL | 0.25 µg/mL (≈ 0.264 µM) | 2 | 2 µg/mL | 2 µg/mL (≈ 2.11 µM) | 1 | 1 µg/mL | > 8 µg/mL | >8 | 2 µg/mL | > 16 µg/mL | >8 | > 256 µg/mL |  | 8 µg/mL | 16 µg/mL (≈ 16.9 µM) | 2 |  |  | 
8 | CC[C@H]1OC(=O)[C@H](C)[C@@H](OC(=O)Cc2ccccn2)[C@H](C)[C@@H](O[C@@H]2O[C@H](C)C[C@H](N(C)C)[C@H]2O)[C@](C)(OC(=O)CCNCCC#Cc2ccc3c(c2)c(=O)c(C(N)=O)cn3C)C[C@@H](C)CN(C)[C@H](C)[C@@H](O)[C@]1(C)O | 0.25 µg/mL | 0.5 µg/mL (≈ 0.484 µM) | 2 | 2 µg/mL | 4 µg/mL (≈ 3.87 µM) | 2 | 256 µg/mL | > 256 µg/mL |  | 16 µg/mL | > 128 µg/mL | >8 | > 256 µg/mL | > 256 µg/mL | 32 µg/mL | 64 µg/mL (≈ 61.9 µM) | 2 | 8 µg/mL | > 64 µg/mL | >8
9 | CC[C@H]1OC(=O)[C@H](C)[C@@H](OC(=O)Cc2ccccn2)[C@H](C)[C@@H](O[C@@H]2O[C@H](C)C[C@H](N(C)C)[C@H]2O)[C@](C)(OC(=O)CCNCCC#Cc2ccc3[nH]ccc(=O)c3c2)C[C@@H](C)CN(C)[C@H](C)[C@@H](O)[C@]1(C)O | 0.25 µg/mL | 0.25 µg/mL (≈ 0.256 µM) | 1 | 2 µg/mL | 4 µg/mL (≈ 4.1 µM) | 2 | 256 µg/mL | > 256 µg/mL |  | 16 µg/mL | > 128 µg/mL | >8 | > 256 µg/mL | > 256 µg/mL | 64 µg/mL | 128 µg/mL (≈ 131 µM) | 2 | 2 µg/mL | > 16 µg/mL | >8
